Test results from ChEMBL document CHEMBL3797069, “Betulin Derivatives Effectively Suppress Inflammation in Vitro and in Vivo” (J Nat Prod, 2016).
The source made the active and inactive calls. No cut-off for these calls is given here.

What was measured:
J774 [1] = test: Downregulation of LPS-induced MCP-1 mRNA levels in mouse J774 cells after 3 to 6 hrs by qRT-PCR method; format: functional, cell-based
Summary of the method: (§1)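 Activated J774 cells received compound at 10 μM alongside LPS. At 3, 6 or 24 h, total RNA was extracted and iNOS, IL-6 or MCP-1 mRNA was measured by TaqMan quantitative RT-PCR (40 cycles, 95 °C/60 °C) in duplicate. Levels came from a standard curve and were normalized to GAPDH. n = 4 versus LPS only.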

Mus musculus [2] = test: Antiinflammatory activity in C57BL/6NCrl mouse assessed as inhibition of carrageenan-induced paw edema at 10 mg/kg, ip administered 2 hrs prior to carrageenan challenge measured after 6 hrs by plethysmometry; format: functional
Summary of the method: (§2)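 Eight-week-old male mice were dosed ip with compound (10 mg/kg), dexamethasone (2 mg/kg) or PBS-8% DMSO vehicle 2 h before carrageenan. Under medetomidine/ketamine anesthesia, 45 μL of 1.5% λ-carrageenan in saline was given intradermally into one hindpaw, with saline in the contralateral paw. Paw volume was measured by plethysmometer before and at 3 and 6 h. n = 6–12.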

J774 [3] = test: Downregulation of LPS-induced IL-6 expression in mouse J774 cells at 0.3 to 10 uM after 24 hrs by ELISA; format: functional, cell-based
Summary of the method: (§3)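 LPS-stimulated J774 cells were incubated 24 h with compound at 0.3–10 μM. IL-6 and MCP-1 concentrations in the medium were determined by ELISA. Mean + SEM, n = 4, compared with LPS alone.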

J774 [4] = test: Downregulation of LPS-induced MCP-1 expression in mouse J774 cells at 0.3 to 10 uM after 24 hrs by ELISA; format: functional, cell-based; summary of the method: as §3
J774 [5] = test: Antiinflammatory activity against mouse J774 cells assessed as inhibition of LPS-induced COX-2 expression measured as remaining protein levels at 10 uM after 24 hrs by Western blot analysis; format: functional
Summary of the method: (§4)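 Murine J774 macrophages were grown 72 h to confluence in DMEM with 10% heat-inactivated FBS at 37 °C, 5% CO2. Compound was added in fresh medium with LPS for 24 h. Cells were lysed, and 20 μg protein was immunoblotted for COX-2 or iNOS with actin as the loading control, detected by chemiluminescence. n = 4, mean ± SEM versus LPS alone.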

J774 [6] = test: Antiinflammatory activity against mouse J774 cells assessed as inhibition of LPS-induced IL-6 production measured as remaining IL-6 levels at 10 uM after 24 hrs by ELISA; format: functional
Summary of the method: (§5)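 J774 macrophages were grown 72 h to confluence, then exposed to LPS with compound at 10 μM in fresh medium for 24 h. IL-6 and MCP-1 in the culture medium were quantified by ELISA. n = 4, mean ± SEM relative to LPS-only cells.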

J774 [7] = test: Antiinflammatory activity against mouse J774 cells assessed as inhibition of LPS-induced MCP-1 production measured as remaining MCP-1 levels at 10 uM after 24 hrs by ELISA; format: functional; summary of the method: as §5
J774 [8] = test: Downregulation of LPS-induced IL-6 mRNA levels in mouse J774 cells after 6 hrs by qRT-PCR method; format: functional, cell-based; summary of the method: as §1
J774 [9] = test: Downregulation of LPS-induced iNOS expression in mouse J774 cells at 0.3 to 10 uM after 24 hrs by Western blot analysis; format: functional, cell-based
Summary of the method: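 Dose–response was run in LPS-activated J774 macrophages over 24 h, with iNOS protein detected by Western blot and actin as the loading control.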

J774 [10] = test: Antiinflammatory activity in mouse J774 cells assessed as inhibition of LPS-induced nitric oxide production measured as remaining nitric oxide levels at 10 uM by Griess assay; format: functional
Summary of the method: (§6)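 Confluent J774 monolayers were treated with LPS plus compound at 10 μM in fresh medium, 24 h. NO was read as accumulated nitrite in the medium by Griess reaction. n = 4, mean ± SEM versus cells cultured with LPS only.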

Mus musculus [11] = test: Antiinflammatory activity in C57BL/6NCrl mouse assessed as inhibition of carrageenan-induced paw edema at 10 mg/kg, ip administered 2 hrs prior to carrageenan challenge measured after 3 hrs by plethysmometry; format: functional; summary of the method: as §2
J774 [12] = test: Downregulation of LPS-induced iNOS mRNA levels in mouse J774 cells after 6 to 24 hrs by qRT-PCR method; format: functional, cell-based; summary of the method: as §1
J774 [13] = test: Antiinflammatory activity in mouse J774 cells assessed as inhibition of LPS-induced iNOS expression measured as remaining protein levels at 10 uM after 24 hrs by Western blot analysis; format: functional; summary of the method: as §4
J774 [14] = test: Antiinflammatory activity against mouse J774 cells assessed as inhibition of LPS-induced nitric oxide production at 10 uM by Griess assay; format: functional; summary of the method: as §6
J774 [15] = test: Antiinflammatory activity against mouse J774 cells assessed as inhibition of LPS-induced iNOS expression at 10 uM after 24 hrs by Western blot analysis; format: functional, cell-based; summary of the method: as §4
J774 [16] = test: Antiinflammatory activity against mouse J774 cells assessed as inhibition of LPS-induced COX-2 expression at 10 uM after 24 hrs by Western blot analysis; format: functional; conditions: J774, 24 h; summary of the method: as §4
J774 [17] = test: Antiinflammatory activity against mouse J774 cells assessed as inhibition of LPS-induced IL-6 production at 10 uM after 24 hrs by ELISA; format: functional; conditions: J774, 24 h; summary of the method: as §5
J774 [18] = test: Antiinflammatory activity against mouse J774 cells assessed as inhibition of LPS-induced MCP-1 production at 10 uM after 24 hrs by ELISA; format: functional; conditions: J774, 24 h; summary of the method: as §5
J774 [19] = test: Inhibition of LPS-induced iNOS mRNA levels in mouse J774 cells after 6 hrs by qRT-PCR method; format: functional, cell-based; summary of the method: as §1
J774 [20] = test: Antiinflammatory activity against mouse J774 cells assessed as inhibition of LPS-induced iNOS expression after 24 hrs by Western blot analysis; format: functional, cell-based; conditions: J774, 24 h
Summary of the method: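 Murine J774 macrophages in DMEM with 10% heat-inactivated FBS, grown 72 h to confluence, then given LPS plus compound in fresh medium for 24 h. Cells washed in ice-cold PBS and lysed; 20 μg protein per lane on Western blot for iNOS, with β-actin as loading control and chemiluminescent detection. Values relative to LPS-only cells; mean ± SEM, n = 4.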

SMILES	Activity (J774 [5]) [%]	Remaining IL-6 level (% of LPS-only) (J774 [6]) [%]	Activity (J774 [7]) [%]	Remaining nitric oxide level (% of LPS-only control) (J774 [10]) [%]	Activity (J774 [13]) [%]	also measured
C=C(C)[C@@H]1CC[C@]2(C(=O)O)CC[C@]3(C)[C@H](CC[C@@H]4[C@@]5(C)Cc6c[nH]nc6C(C)(C)[C@@H]5CC[C@]43C)[C@@H]12	58.2	39.5	28	53.3	27.5	Activity (J774 [1]): Active; inhibition in vivo at 10 mg/kg (Mus musculus [2]): 44%; Activity (J774 [3]): Active; Activity (J774 [4]): Active; Activity (J774 [8]): Active; Activity (J774 [9]): Active; inhibition in vivo at 10 mg/kg (Mus musculus [11]): 27%; Activity (J774 [12]): Active
CCC(=O)OC[C@]12CC[C@]3(C(C)C)C1=C1[C@H](C[C@@H]4[C@@]5(C)CC[C@H](OC(=O)CC)C(C)(C)[C@@H]5CC[C@@]4(C)[C@]1(C)CC2)n1c(=O)n(C)c(=O)n13	43	60	80.3	55.7	50.5	
C=C(C)[C@@H]1CC[C@]2(C(=O)O)CC[C@]3(C)[C@H](CC[C@@H]4[C@@]5(C)C[C@H](O)[C@H](O)C(C)(C)[C@@H]5CC[C@]43C)[C@@H]12	93.4	70.7	68.3	71.4	63.6	
C[C@@H]1C[C@H]2[C@@H]3CCC4=CC(=O)C=C[C@]4(C)[C@@]3(F)[C@@H](O)C[C@]2(C)[C@@]1(O)C(=O)CO [DEXAMETHASONE]						inhibition at 10 µM (J774 [14]): 85%; inhibition (J774 [15]): Active; inhibition at 10 µM (J774 [16]): 90%; inhibition at 10 µM (J774 [17]): 86%; inhibition at 10 µM (J774 [18]): 38%
C=C(C)[C@@H]1CC[C@]2(C(N)=O)CC[C@]3(C)[C@H](CC[C@@H]4[C@@]5(C)Cc6nccnc6C(C)(C)[C@@H]5CC[C@]43C)[C@@H]12	89.9	82.8	79.4	111.9	34.9	
C=C(C)[C@@H]1CC[C@]2(C=O)CC[C@]3(C)[C@H](CC[C@@H]4[C@@]5(C)Cc6cnoc6C(C)(C)[C@@H]5CC[C@]43C)[C@@H]12	49.6	91.4	102.1	113.1	57.5	
C=C(C)[C@@H]1CC[C@]2(C(N)=O)CC[C@]3(C)[C@H](CC[C@@H]4[C@@]5(C)Cc6cnoc6C(C)(C)[C@@H]5CC[C@]43C)[C@@H]12	105.5	90.9	57.6	66.5	8.3	inhibition (J774 [19]): inactive; IC50 (J774 [20]): 300 nM
CC1(C)CC[C@]23CC[C@]4(C)[C@H](CC[C@@H]5[C@@]6(C)Cc7c([nH]c8ccccc78)C(C)(C)[C@@H]6CC[C@]54C)[C@H]2C1OC3	94.8	92.1	96.2	96.5	94.5	
CC1(C)CC[C@]23CC[C@]4(C)[C@H](CC[C@@H]5[C@@]6(C)Cc7c([nH]c8ccc(F)cc78)C(C)(C)[C@@H]6CC[C@]54C)[C@H]2C1OC3	91.8	99.3	108.5	122.6	83.9	
C=C(C)[C@@H]1CC[C@]2(C(=O)O)CC[C@]3(C)[C@H](CC[C@@H]4[C@@]5(C)Cc6c([nH]c7ccc(OC)cc67)C(C)(C)[C@@H]5CC[C@]43C)[C@@H]12	162.6	123.5	73.1	97.5	95.1	
C=C(C)[C@@H]1CC[C@]2(C(=O)O)CC[C@]3(C)[C@H](CC[C@@H]4[C@@]5(C)Cc6c([nH]c7ccccc67)C(C)(C)[C@@H]5CC[C@]43C)[C@@H]12	140.9	108.9	83.4	79.5	66.6	
C=C(C)[C@@H]1CC[C@]2(C(=O)O)CC[C@]3(C)[C@H](CC[C@@H]4[C@@]5(C)CCC(=O)C(C)(C)[C@@H]5CC[C@]43C)[C@@H]12 [BETUNOLIC ACID]	107.1	87.1	118	45.3	38.3	
C=C(C)[C@@H]1CC[C@]2(CO)CC[C@]3(C)[C@H](CC[C@@H]4[C@@]5(C)CC[C@H](O)C(C)(C)[C@@H]5CC[C@]43C)[C@@H]12 [BETULIN]	175.1	133.9	206.5	47.9	63.4	
C=C(C)[C@@H]1CC[C@]2(/C=N/O)CC[C@]3(C)[C@H](CC[C@@H]4[C@@]5(C)CC[C@H](O)C(C)(C)[C@@H]5CC[C@]43C)[C@@H]12	127	98.3	136.9	31.3	6.2	inhibition (J774 [19]): inactive; IC50 (J774 [20]): 300 nM
C=C(C)[C@@H]1CC[C@]2(C(=O)O)CC[C@]3(C)[C@H](CC[C@@H]4[C@@]5(C)Cc6nccnc6C(C)(C)[C@@H]5CC[C@]43C)[C@@H]12						inhibition (J774 [19]): inactive; IC50 (J774 [20]): 300 nM
C=C(C)[C@@H]1CC[C@]2(C(=O)O)CC[C@]3(C)[C@H](CC[C@@H]4[C@@]5(C)CC6OC(C)(C)OC6C(C)(C)[C@@H]5CC[C@]43C)[C@@H]12 (some centres undefined)	117.4	131.7	87	75.2	40.7	
C=C(C)[C@@H]1CC[C@]2(C(=O)O)CC[C@]3(C)[C@H](CC[C@@H]4[C@@]5(C)CC[C@H](O)C(C)(C)[C@@H]5CC[C@]43C)[C@@H]12 [BETULINIC ACID]	96	66.1	98.5	69	57.6	
